Experimental data from article PMC8217219 (Bone, 2021).

Columns and labels:
[1] = system: MC3T3 cells; experiment: Alizarin red staining; assay type: cell-based, mouse; details: for osteogenic boosting (calcium deposition, alizarin red) / mineralization (alizarin red staining, percent coverage area): 5μM, day 18; for osteogenic boosting (calcium deposition, alizarin red): Ezh2 overexpressing MC3T3 cells; for mineralization (alizarin red staining, percent coverage area): control MC3T3 cells (empty vector)
[2] = system: MC3T3 cells; experiment: Alkaline phosphatase; assay type: cell-based, mouse; details: day six; for alkaline phosphatase (Alpl) enzymatic activity: MC3T3 cells, optimal doses (40μM CPI-169, 5μM all others), vs vehicle
[3] = system: MC3T3 cells; experiment: Live/Dead cytotoxicity assay; assay type: cell-based; details: subconfluent MC3T3 cells, 100μM, 3 days
In short: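 Viability was scored in subconfluent MC3T3-E1 (sc4) cultures after 3 days with test compound at 1, 10 or 100 μM. Medium was removed and cells were incubated 20 min with calcein-AM and ethidium homodimer-1 in PBS. Live-cell fluorescence was read at 465/540 nm. Values were normalized to DMSO-treated control (1:100 dilution).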

[4] = system: MC3T3 cells; experiment: Hoechst staining; assay type: cell-based; details: subconfluent MC3T3 cells, 100μM, 3 days
In short: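 Subconfluent, proliferating MC3T3-E1 (sc4) cells were exposed to test compound at 1, 10 or 100 μM for 3 days. Cells were washed with PBS, covered with 0.1X Tris-EDTA, frozen at −80°C for at least 2 h and thawed at room temperature. They were then stained 15 min in the dark with Hoechst 33258 (0.5 μg/ml in 0.3 M NaCl, 5 mM Tris, pH 8.0). Fluorescence was read at 340/460 and fit to a DNA standard curve. Values were normalized to DMSO control (1:100 dilution); n = 3.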

[5] = system: MC3T3 cells; experiment: RT-qPCR of osteogenic genes; assay type: cell-based, mouse; details: for osteogenic markers (mRNA) / expression of bone-related genes: 5μM; for expression of bone-related genes: combined with Ezh2 siRNA knockdown, days five and ten
[6] = system: H3K27me3; experiment: Western blot of cellular H3K27me3 levels; assay type: cell-based, mouse; details: MC3T3 cells, single dose 1μM, 24 hour treatment, relative to Gapdh
[7] = system: MC3T3 cells; experiment: MTS metabolic activity assay; assay type: cell-based; details: subconfluent MC3T3 cells, 10μM, 3 days
In short: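 Subconfluent MC3T3-E1 (sc4) cells were given test compound at 1, 10 or 100 μM for 3 days. The MTS reagent was used per kit protocol and absorbance was read at 490 nm. Metabolic activity was expressed relative to DMSO-treated control (1:100 dilution).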

[8] = cited from earlier work
[9] = 5μM day two to five, combined with Ezh2 siRNA knockdown, day 24
[10] = MC3T3 cell differentiation, day ten
[11] = MC3T3 cells overexpressing Ezh2, day ten

With `CCS(=O)(=O)N1CCC([C@@H](C)n2c(C)c(C(=O)NCc3c(OC)cc(C)[nH]c3=O)c3ccccc32)CC1` [CPI-169] the optimal dose ([1]; MC3T3 cells, 2X dose, from alizarin red quantitation (Fig. 4, red arrows)) was 40 µM, the “alkaline phosphatase (Alpl) enzymatic activity” value [2] was “~three fold stimulation” and the “fraction of living cells (live/dead staining)” value (“fraction … (live/dead staining)” below) [3] was “not observed”. For the same compound, the “cell numbers (Hoechst staining)” value [4] was “not observed”.

In the case of `C[S+](C)[O-]` [DMSO, dimethyl sulfoxide], the Alpl enzymatic activity ([2]; low (0.05%) and high (0.4%) doses vs osteogenic medium (OM)) is reported as “enhance Alpl enzymatic activity”, the “mRNA levels of osteoblast differentiation markers (Alpl, Sp7, Ibsp, Phospho1)” value ([5]; 0.05% DMSO or 0.4% DMSO vs no DMSO, osteogenic medium, six days) is reported as “significantly elevated” and the “expression of late marker Bglap” value ([5]; DMSO 0.05% or 0.4% in osteogenic media, day ten) is reported as “did not show compelling changes”.

In the case of `CCC(CC)n1ccc2c(C(=O)NCc3c(C)cc(C)[nH]c3=O)cc(C#N)cc21` [EI1], the “reduction in H3K27me3” value [6] is reported as 2–3 fold, the “fraction … (live/dead staining)” value [3] is reported as “not observed” and the “cell numbers (Hoechst staining)” value [4] is reported as “not observed”. For the same compound, the “metabolic activity (MTS)” value [7] was “less harmful to metabolic cell activity”.

With `CCN(c1cc(-c2ccc(CN3CCOCC3)cc2)cc(C(=O)NCc2c(C)cc(C)[nH]c2=O)c1C)C1CCOCC1` [EPZ-6438] the “reduction in H3K27me3” value [6] was > 5 fold, the “alizarin red staining compared with GSK126 co-treatment” value ([1]; 5μM combined with Ezh2 siRNA, day 24) was “more robust staining” and the “ECM mineralization (alizarin red)” value [1, 9] was “enhances ECM mineralization”. The “osteogenic boosting (calcium deposition, alizarin red)” value [1] was “not observed”, the “mineralization (alizarin red staining, percent coverage area)” value [1] was “accelerated mineralization and more intense alizarin red staining” and the “fraction … (live/dead staining)” value [3] was “significant reductions”. For the same compound, the “cell numbers (Hoechst staining)” value [4] was “significant reductions”, the “osteogenic markers (mRNA)” value [5, 10] was “highly effective at increasing osteogenic markers” and the “osteogenic markers (mRNA)” value [5, 11] was “not when cells overexpress Ezh2”. For the same compound, the “expression of bone-related genes” value [5] was “co-stimulates expression of bone-related genes” and the “metabolic activity (MTS)” value [7] was “less harmful to metabolic cell activity”.

With `CC[C@H](C)n1cc(C)c2c(C(=O)NCc3c(C)cc(C)[nH]c3=O)cc(-c3ccc(N4CCNCC4)nc3)cc21` [GSK126] the “reduction in H3K27me3” value [6] was 2–3 fold, the “ECM mineralization (alizarin red)” value [1, 9] was “enhances ECM mineralization” and the “osteogenic boosting (calcium deposition, alizarin red)” value [1] was “not observed”. For the same compound, the “mineralization (alizarin red staining, percent coverage area)” value [1] was “accelerated mineralization and more intense alizarin red staining”, the “fraction … (live/dead staining)” value [3] was “significant reductions” and the “cell numbers (Hoechst staining)” value [4] was “significant reductions”. The “adverse effects in other tissues and organs (e.g., spleen, liver)” value ([8]; adult mice (8–12 weeks) ref 29) was “no adverse effects”, the bone anabolic effect ([8]; adult mice (8–12 weeks) ref 29) was “modestly bone anabolic” and the bone accrual ([8]; normal and ovariectomized mice ref 29) was “effective for stimulation of bone accrual”. The “osteogenic markers (mRNA)” value [5, 10] was “highly effective at increasing osteogenic markers”, the “osteogenic markers (mRNA)” value [5, 11] was “not when cells overexpress Ezh2” and the “expression of bone-related genes” value [5] was “co-stimulates expression of bone-related genes”.

In the case of `Cc1cc(C)c(CNC(=O)c2cc(-c3ccc(N4CCN(C)CC4)nc3)cc3c2c(C)cn3C(C)C)c(=O)[nH]1` [GSK503], the “reduction in H3K27me3” value [6] is reported as > 5 fold, the “fraction … (live/dead staining)” value [3] is reported as “significant reductions” and the “cell numbers (Hoechst staining)” value [4] is reported as “significant reductions”.

For `Cc1cc(C)c(CN2CCc3c(Cl)cc(-c4c(C)noc4C)c(Cl)c3C2=O)c(=O)[nH]1` [PF-06726304], the “fraction … (live/dead staining)” value [3] was “significant reductions” and the “cell numbers (Hoechst staining)” value [4] was “significant reductions”.

In the case of `CCCc1cc(C)[nH]c(=O)c1CNC(=O)c1cc(-c2ccc(N3CCN(C(C)C)CC3)nc2)cc2c1cnn2C(C)C` [UNC1999], the “reduction in H3K27me3” value [6] is reported as > 5 fold, the “ECM mineralization (alizarin red)” value ([1]; MC3T3 cells, optimal doses for first six days, day 24 and day 28) is reported as “except UNC1999” and the “alkaline phosphatase (Alpl) enzymatic activity” value [2] is reported as “except for UNC1999”. For the same compound, the “fraction … (live/dead staining)” value [3] was “significant reductions” and the “cell numbers (Hoechst staining)” value [4] was “significant reductions”.
